In brackets after ≈: the same amount, converted by molar mass.
Assays:
Format in all cases: functional
[1] = tested on: Streptococcus pyogenes; assay: Antibacterial activity against inducible macrolide, licosamide and streptogramin-resistant Streptococcus pyogenes Finland 11 by broth microdilution technique
Method in brief: (§1)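 MICs were determined by CLSI broth microdilution, with double dilutions of compound. In the streptococcal medium, 5% horse serum replaced lysed blood. Streptococci were grown on Columbia agar with 5% sheep blood before testing. Results are given in µg/mL.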

[2] = tested on: Streptococcus pneumoniae; assay: Antibacterial activity against erythromycin-sensitive Streptococcus pneumoniae SP030 by broth microdilution technique
Method in brief: (§2)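 Streptococcal MICs by CLSI broth microdilution with doubling dilutions, but with 5% horse serum in the medium in place of lysed blood. Before testing, strains were grown on Columbia agar with 5% sheep blood. Values reported in µg/mL.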

[3] = tested on: Streptococcus pneumoniae; assay: Antibacterial activity against constitutive macrolide, licosamide and streptogramin-resistant Streptococcus pneumoniae 58 Spain by broth microdilution technique; method in brief: as §1
[4] = tested on: Haemophilus influenzae; assay: Antibacterial activity against Haemophilus influenzae ATCC 49247 by broth microdilution technique
Method in brief: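 MIC by broth microdilution per CLSI guidelines with doubling dilutions of compounds. Before testing, organisms were grown on Mueller-Hinton chocolate agar. Values reported in µg/mL.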

[5] = tested on: Streptococcus pneumoniae; assay: Antibacterial activity against inducible macrolide-resistant, constitutive licosamide and streptogramin-resistant Streptococcus pneumoniae 134 GR-Micro by broth microdilution technique; method in brief: as §1
[6] = tested on: Streptococcus pneumoniae; assay: Antibacterial activity against efflux-mediated macrolide-resistant Streptococcus pneumoniae Ci137 by broth microdilution technique; method in brief: as §1
[7] = tested on: Staphylococcus aureus; assay: Antibacterial activity against erythromycin-sensitive Staphylococcus aureus ATCC 13709 by broth microdilution technique
Method in brief: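 MIC by broth microdilution per CLSI guidelines with doubling dilutions of compounds. Before testing, staphylococci were grown on Mueller–Hinton agar. Values reported in µg/mL.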

[8] = tested on: Staphylococcus aureus; assay: Antibacterial activity against constitutive macrolide, licosamide and streptogramin-resistant Staphylococcus aureus PK2 by broth microdilution technique
Method in brief: (§3)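 MICs were determined by CLSI broth microdilution, with double dilutions of compound. Staphylococci were grown on Mueller–Hinton agar before testing. Results are given in µg/mL.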

[9] = tested on: Streptococcus pyogenes; assay: Antibacterial activity against erythromycin-sensitive Streptococcus pyogenes 3565 by broth microdilution technique; method in brief: as §2
[10] = tested on: Streptococcus pyogenes; assay: Antibacterial activity against constitutive macrolide, licosamide and streptogramin-resistant Streptococcus pyogenes 166 GR-Micro by broth microdilution technique; method in brief: as §1
[11] = tested on: Streptococcus pyogenes; assay: Antibacterial activity against efflux-mediated macrolide-resistant Streptococcus pyogenes 3 Finland by broth microdilution technique; method in brief: as §1
[12] = tested on: Staphylococcus aureus; assay: Antibacterial activity against inducible macrolide, licosamide and streptogramin-resistant Staphylococcus aureus 90256/97 by broth microdilution technique; method in brief: as §3
[13] = tested on: Staphylococcus aureus; assay: Antibacterial activity against efflux-mediated macrolide-resistant Staphylococcus aureus PK1 by broth microdilution technique; method in brief: as §3
[14] = tested on: Moraxella catarrhalis; assay: Antibacterial activity against Moraxella catarrhalis ATCC 23246 by broth microdilution technique
Method in brief: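 MIC by broth microdilution per CLSI guidelines with doubling dilutions of compounds. Before testing, organisms were grown on Columbia agar with 5% sheep blood. Values reported in µg/mL.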

| Compound | MIC [1] [µg/mL] | MIC [2] [µg/mL] | MIC [3] [µg/mL] | MIC [4] [µg/mL] | MIC [5] [µg/mL] | MIC [6] [µg/mL] | MIC [7] [µg/mL] | MIC [8] [µg/mL] | MIC [9] [µg/mL] | MIC [10] [µg/mL] | MIC [11] [µg/mL] | MIC [12] [µg/mL] | MIC [13] [µg/mL] | MIC [14] [µg/mL] |
| --- | --- | --- | --- | --- | --- | --- | --- | --- | --- | --- | --- | --- | --- | --- |
| CC[C@H]1OC(=O)[C@H](C)[C@@H](O[C@H]2C[C@@](C)(OC)[C@@H](OCCCN3CCN(CCCc4ccc5c(c4)c(=O)c(C(=O)O)cn5CC)CC3)[C@H](C)O2)[C@H](C)[C@@H](O[C@@H]2O[C@H](C)C[C@H](N(C)C)[C@H]2O)[C@](C)(O)C[C@@H](C)CN(C)[C@H](C)[C@@H](O)[C@]1(C)O | 4 (≈ 3.53 µM) | ≤ 0.125 | 8 (≈ 7.06 µM) | 32 (≈ 28.3 µM) | 32 (≈ 28.3 µM) | 0.25 (≈ 0.221 µM) | 8 (≈ 7.06 µM) | > 64 | 0.5 (≈ 0.442 µM) | > 64 | 8 (≈ 7.06 µM) | > 64 | 32 (≈ 28.3 µM) | – |
| CCOC(=O)c1cn(C2CC2)c2ccc(C#CCN3CCN(C(=O)OC(C)(C)C)CC3)cc2c1=O | > 64 | > 64 | > 64 | > 64 | > 64 | > 64 | > 64 | > 64 | > 64 | > 64 | > 64 | > 64 | > 64 | > 64 |
| CCOC(=O)c1cn(CC)c2ccc(/C=C/CN3CCN(C(=O)OC(C)(C)C)CC3)cc2c1=O | > 64 | 64 (≈ 136 µM) | > 64 | > 64 | > 64 | > 64 | > 64 | > 64 | > 64 | > 64 | > 64 | > 64 | > 64 | > 64 |
| CCOC(=O)c1cn(CC)c2ccc(CCCN3CCN(CCC(=O)O[C@H]4[C@H](C)O[C@@H](O[C@H]5[C@H](C)[C@@H](O[C@@H]6O[C@H](C)C[C@H](N(C)C)[C@H]6O)[C@](C)(O)C[C@@H](C)CN(C)[C@H](C)[C@@H](O)[C@](C)(O)[C@@H](CC)OC(=O)[C@@H]5C)C[C@@]4(C)OC)CC3)cc2c1=O | ≤ 0.125 | ≤ 0.125 | ≤ 0.125 | 2 (≈ 1.7 µM) | ≤ 0.125 | ≤ 0.125 | 1 (≈ 0.851 µM) | > 64 | ≤ 0.125 | 32 (≈ 27.2 µM) | 0.5 (≈ 0.426 µM) | > 64 | 64 (≈ 54.5 µM) | 0.25 (≈ 0.213 µM) |
| CCOC(=O)c1cn(CC)c2ccc(CCCN3CCN(CCC(=O)O[C@H]4[C@H](C)O[C@@H](O[C@H]5[C@H](C)[C@@H](O[C@@H]6O[C@H](C)C[C@H](N(C)C)[C@H]6O)[C@](C)(O)C[C@@H](C)CN(C)[C@H](C)[C@@H](OC)[C@](C)(O)[C@@H](CC)OC(=O)[C@@H]5C)C[C@@]4(C)OC)CC3)cc2c1=O | 2 (≈ 1.68 µM) | ≤ 0.125 | 8 (≈ 6.73 µM) | 32 (≈ 26.9 µM) | 32 (≈ 26.9 µM) | 2 (≈ 1.68 µM) | 4 (≈ 3.37 µM) | > 64 | ≤ 0.125 | > 64 | 2 (≈ 1.68 µM) | > 64 | > 64 | 0.25 (≈ 0.21 µM) |
| CCOC(=O)c1cn(C2CC2)c2ccc(CCCN3CCN(CCC(=O)O[C@H]4[C@H](C)O[C@@H](O[C@H]5[C@H](C)[C@@H](O[C@@H]6O[C@H](C)C[C@H](N(C)C)[C@H]6O)[C@](C)(OC)C[C@@H](C)C(=O)[C@H](C)[C@@H](O)[C@](C)(O)[C@@H](CC)OC(=O)[C@@H]5C)C[C@@]4(C)OC)CC3)cc2c1=O | 0.5 (≈ 0.422 µM) | ≤ 0.125 | 4 (≈ 3.37 µM) | > 64 | 16 (≈ 13.5 µM) | ≤ 0.125 | 4 (≈ 3.37 µM) | > 64 | ≤ 0.125 | 16 (≈ 13.5 µM) | ≤ 0.125 | > 64 | > 64 | 4 (≈ 3.37 µM) |
| CC[C@H]1OC(=O)[C@H](C)[C@@H](O[C@H]2C[C@@](C)(OC)[C@@H](OCCCN3CCN(C/C=C/c4ccc5c(c4)c(=O)c(C(=O)O)cn5CC)CC3)[C@H](C)O2)[C@H](C)[C@@H](O[C@@H]2O[C@H](C)C[C@H](N(C)C)[C@H]2O)[C@](C)(O)C[C@@H](C)CN(C)[C@H](C)[C@@H](O)[C@]1(C)O | 1 (≈ 0.885 µM) | ≤ 0.125 | 32 (≈ 28.3 µM) | 16 (≈ 14.2 µM) | > 64 | 8 (≈ 7.08 µM) | 2 (≈ 1.77 µM) | > 64 | ≤ 0.125 | 64 (≈ 56.6 µM) | 4 (≈ 3.54 µM) | > 64 | 8 (≈ 7.08 µM) | 0.5 (≈ 0.442 µM) |
| CCOC(=O)c1cn(CC)c2ccc(C#CCN3CCN(CCC(=O)O[C@H]4[C@H](C)O[C@@H](O[C@H]5[C@H](C)[C@@H](O[C@@H]6O[C@H](C)C[C@H](N(C)C)[C@H]6O)[C@](C)(O)C[C@@H](C)CN(C)[C@H](C)[C@@H](O)[C@](C)(O)[C@@H](CC)OC(=O)[C@@H]5C)C[C@@]4(C)OC)CC3)cc2c1=O | ≤ 0.125 | ≤ 0.125 | ≤ 0.125 | 4 (≈ 3.42 µM) | ≤ 0.125 | ≤ 0.125 | 1 (≈ 0.854 µM) | > 64 | ≤ 0.125 | 32 (≈ 27.3 µM) | ≤ 0.125 | > 64 | 16 (≈ 13.7 µM) | 1 (≈ 0.854 µM) |
| CCOC(=O)c1cn(CC)c2ccc(C#CCN3CCN(CCC(=O)O[C@H]4[C@H](C)O[C@@H](O[C@H]5[C@H](C)[C@@H](O[C@@H]6O[C@H](C)C[C@H](N(C)C)[C@H]6O)[C@](C)(OC)C[C@@H](C)C(=O)[C@H](C)[C@@H](O)[C@](C)(O)[C@@H](CC)OC(=O)[C@@H]5C)C[C@@]4(C)OC)CC3)cc2c1=O | ≤ 0.125 | ≤ 0.125 | ≤ 0.125 | 4 (≈ 3.42 µM) | 1 (≈ 0.855 µM) | ≤ 0.125 | 0.25 (≈ 0.214 µM) | > 64 | ≤ 0.125 | 8 (≈ 6.84 µM) | – | > 64 | 32 (≈ 27.4 µM) | 1 (≈ 0.855 µM) |
| CC[C@H]1OC(=O)[C@H](C)[C@@H](O[C@H]2C[C@@](C)(OC)[C@@H](O)[C@H](C)O2)[C@H](C)[C@@H](O[C@@H]2O[C@H](C)C[C@H](N(C)C)[C@H]2O)[C@](C)(O)C[C@@H](C)CN(C)[C@H](C)[C@@H](O)[C@]1(C)O [AZITHROMYCIN] | 16 (≈ 21.4 µM) | ≤ 0.125 | > 64 | 1 (≈ 1.34 µM) | > 64 | 8 (≈ 10.7 µM) | 0.5 (≈ 0.668 µM) | > 64 | ≤ 0.125 | > 64 | 8 (≈ 10.7 µM) | > 64 | > 64 | ≤ 0.125 |
| CCOC(=O)c1cn(C2CC2)c2ccc(C#CCN3CCN(CCC(=O)O[C@H]4[C@H](C)O[C@@H](O[C@H]5[C@H](C)[C@@H](O[C@@H]6O[C@H](C)C[C@H](N(C)C)[C@H]6O)[C@](C)(OC)C[C@@H](C)C(=O)[C@H](C)[C@@H](O)[C@](C)(O)[C@@H](CC)OC(=O)[C@@H]5C)C[C@@]4(C)OC)CC3)cc2c1=O | 0.5 (≈ 0.423 µM) | ≤ 0.125 | 4 (≈ 3.39 µM) | > 64 | 4 (≈ 3.39 µM) | ≤ 0.125 | 4 (≈ 3.39 µM) | > 64 | ≤ 0.125 | 16 (≈ 13.5 µM) | ≤ 0.125 | > 64 | > 64 | 4 (≈ 3.39 µM) |
| CCOC(=O)c1cn(CC)c2ccc(C#CCN3CCNCC3)cc2c1=O | > 64 | > 64 | > 64 | > 64 | > 64 | > 64 | > 64 | > 64 | > 64 | > 64 | > 64 | > 64 | > 64 | > 64 |
| CCOC(=O)c1cn(C2CC2)c2ccc(CCCN3CCN(CCC(=O)O[C@H]4[C@H](C)O[C@@H](O[C@H]5[C@H](C)[C@@H](O[C@@H]6O[C@H](C)C[C@H](N(C)C)[C@H]6O)[C@](C)(O)C[C@@H](C)CN(C)[C@H](C)[C@@H](OC)[C@](C)(O)[C@@H](CC)OC(=O)[C@@H]5C)C[C@@]4(C)OC)CC3)cc2c1=O | 0.25 (≈ 0.208 µM) | ≤ 0.125 | 32 (≈ 26.7 µM) | 16 (≈ 13.3 µM) | > 64 | ≤ 0.125 | 4 (≈ 3.33 µM) | > 64 | ≤ 0.125 | 32 (≈ 26.7 µM) | 1 (≈ 0.833 µM) | > 64 | > 64 | – |

From ChEMBL document CHEMBL1926518, “Synthesis of macrolones with central piperazine ring in the linker and its influence on antibacterial activity” (2011)
